These results are taken from ChEMBL document CHEMBL4359827 (ACS Med Chem Lett, 2019).

In data set [1] the target is T1, Indoleamine 2,3-dioxygenase 1 (Homo sapiens, UniProt P14902). The data set can be described thus: Inhibition of human IDO1 expressed in Escherichia coli Rosetta measured after 1 hr by microplate reader analysis.
The target in data set [2] is Tryptophan 2,3-dioxygenase (Homo sapiens, UniProt P48775). Put plainly: Inhibition of human TDO expressed in Escherichia coli Rosetta measured after 1 hr microplate reader analysis.
Data set [3] deals with T1, Indoleamine 2,3-dioxygenase 1. The data set can be described thus: Inhibition of IDO in human HeLa cells using tryptophan as substrate measured after 48 hrs in presence of INF gamma microplate reader analysis. It is filed as cell-based.
Data set [4] can be described thus: Protein binding in human plasma measured after 4 hrs by rapid equilibrium dialysis. Format: ADME, cell-free. To be noted: read-out: PPB (converted).
Data set [5] can be described thus: Protein binding in dog plasma measured after 2 to 6 hrs by rapid equilibrium dialysis. The note with it: read-out: PPB (converted). It is filed as ADME, cell-free, Canis lupus familiaris. In general terms: Equilibrium dialysis compares concentrations on both sides of a semipermeable membrane.
The nature of data set [6]: Protein binding in mouse plasma measured after 2 to 6 hrs by rapid equilibrium dialysis. It is filed as ADME, cell-free. To be noted: read-out: PPB (converted).
The nature of data set [7]: Half-life in rat liver microsomes. It is filed as ADME, Microsome.
Data set [8] in a line: Half-life in human liver microsomes. It is filed as ADME, Microsome. In general terms: Microsomes from liver hold many membrane-bound enzymes, among them those of drug oxidation.
A short description of data set [9]: Cmax in C57BL/6 mouse at 10 mg/kg via oral gavage measured upto 24 hrs. The note with it: in vivo. It is filed as ADME, organism-based. On the set-up: dose 10 mg/kg, route oral.
A short description of data set [10]: AUC in C57BL/6 mouse at 10 mg/kg via oral gavage measured upto 24 hrs. It is filed as ADME, organism-based. Also on record: time < 24 hr, dose 10 mg/kg, route oral. To be noted: in vivo.
Data set [11] is described as follows: Half-life in C57BL/6 mouse at 10 mg/kg via oral gavage measured upto 24 hrs. It is filed as ADME, organism-based. The note with it: in vivo.
The nature of data set [12]: Oral bioavailability in C57BL/6 mouse at 10 mg/kg measured upto 24 hrs. Format: ADME, organism-based. To be noted: in vivo.
A short description of data set [13]: Cmax in Sprague-Dawley rat at 10 mg/kg via oral gavage measured upto 24 hrs. It is filed as ADME, organism-based. Also on record: dose 10 mg/kg, route oral. To be noted: in vivo.
The nature of data set [14]: AUC in Sprague-Dawley rat at 10 mg/kg via oral gavage measured upto 24 hrs. It is filed as ADME, organism-based. Also on record: time < 24 hr, dose 10 mg/kg, route oral. The note with it: in vivo.
Data set [15] can be described thus: Half-life in Sprague-Dawley rat at 10 mg/kg via oral gavage measured upto 24 hrs. It is filed as ADME, organism-based. To be noted: in vivo.
Data set [16] can be described thus: Oral bioavailability in Sprague-Dawley rat at 10 mg/kg measured upto 24 hrs. It is filed as ADME, organism-based. To be noted: in vivo.
A short description of data set [17]: Cmax in Beagle dog at 2 mg/kg via oral gavage measured upto 24 hrs. It is filed as ADME, organism-based, Canis lupus familiaris. Also on record: dose 2 mg/kg, route oral. To be noted: in vivo.
Data set [18] can be described thus: AUC in Beagle dog at 2 mg/kg via oral gavage measured upto 24 hrs. On the set-up: time < 24 hr, dose 2 mg/kg, route oral. Format: ADME, organism-based, Canis lupus familiaris. The note with it: in vivo.
The nature of data set [19]: Half-life in Beagle dog at 2 mg/kg via oral gavage measured upto 24 hrs. Format: ADME, organism-based, Canis lupus familiaris. The note with it: in vivo.
Data set [20] is described as follows: Oral bioavailability in Beagle dog at 2 mg/kg measured upto 24 hrs. It is filed as ADME, organism-based, Canis lupus familiaris. To be noted: in vivo.
A further data set deals with Mus musculus. Put plainly: Reduction in plasma kynurenine levels in C57BL/6 mouse at 100 mg/kg, s.d ig measured after 2 hrs relative to control. To be noted: in vivo, po. It is filed as ADME, organism-based. On the set-up: scale not given: the % may be the effect or the level left.
The subject of data set [21] is MC-38. The data set can be described thus: Antitumour activity against MC38 cells xenografted in humanized PD1 transgenic mouse assessed as tumour growth inhibition at 20 mg/kg, po bid for 14 days by digital caliper method relative to control. Format: functional. The note with it: MC-38, po, 336 h, read-out: TGI. The method, boiled down: (§1)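 MC38 tumors implanted in hPD1 transgenic mice. Compound given orally at 20 or 50 mg/kg, bid × 14. Tumor growth inhibition (TGI) was calculated against control. Body weight was monitored.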
Background: In xenograft studies the graft and the host belong to different species.

The subject of data set [22] is MC-38. Put plainly: Antitumour activity against MC38 cells xenografted in humanized PD1 transgenic mouse assessed as tumour growth inhibition at 50 mg/kg, po bid for 14 days by digital caliper method relative to control. It is filed as functional. The note with it: MC-38, po, 336 h, read-out: TGI. The method, boiled down:
as §1

Data set [23] deals with MC-38. Put plainly: Synergistic antitumour activity against MC38 cells xenografted in humanized PD1 transgenic mouse assessed as tumour growth inhibition at 20 to 50 mg/kg, po bid for 14 days pretreated with SHR-1210 at 5 mg/kg, ip qod for 8 days by digital caliper method relative to control.

By IC50 is commonly meant the midpoint of a concentration-inhibition curve. What is called half-life is how long it takes for the measured level to halve. Usually Cmax stands for the peak of the concentration-time curve. One may read the AUC as concentration integrated over time. One may read the bioavailability as the share of a dose that reaches the circulation, judged against a reference dose that is usually intravenous. What is called TGI is how far tumour growth fell short of that in controls.

T1 sequence (P14902 whole entry): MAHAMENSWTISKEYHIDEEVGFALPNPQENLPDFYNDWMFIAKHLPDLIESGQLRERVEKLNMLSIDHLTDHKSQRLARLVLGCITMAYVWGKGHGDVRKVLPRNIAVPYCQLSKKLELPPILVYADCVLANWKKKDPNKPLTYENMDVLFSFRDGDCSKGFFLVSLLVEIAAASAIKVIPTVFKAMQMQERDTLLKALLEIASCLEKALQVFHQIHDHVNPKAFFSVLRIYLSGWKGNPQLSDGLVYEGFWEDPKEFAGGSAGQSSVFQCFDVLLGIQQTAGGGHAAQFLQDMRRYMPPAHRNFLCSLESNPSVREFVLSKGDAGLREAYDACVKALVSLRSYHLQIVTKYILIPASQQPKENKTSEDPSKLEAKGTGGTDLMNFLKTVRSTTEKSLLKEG
Chain of Tryptophan 2,3-dioxygenase (P48775 whole entry): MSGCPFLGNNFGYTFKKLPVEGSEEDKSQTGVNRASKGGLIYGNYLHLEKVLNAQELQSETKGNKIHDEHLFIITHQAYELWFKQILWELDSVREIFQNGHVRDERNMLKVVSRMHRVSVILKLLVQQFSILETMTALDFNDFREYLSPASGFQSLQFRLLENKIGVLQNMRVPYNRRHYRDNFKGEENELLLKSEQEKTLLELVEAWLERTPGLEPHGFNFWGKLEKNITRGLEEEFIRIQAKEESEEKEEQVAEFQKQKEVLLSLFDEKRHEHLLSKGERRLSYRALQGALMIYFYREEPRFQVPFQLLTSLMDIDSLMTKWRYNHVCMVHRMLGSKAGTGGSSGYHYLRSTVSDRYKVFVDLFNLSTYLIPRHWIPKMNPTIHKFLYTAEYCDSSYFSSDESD

Take `Fc1cccc2c1C(C1CCN(c3ccc(N4CCOCC4)cc3)CC1)n1cncc1-2` (stereo not drawn): the IC50 in [1] was found to be 358 nM; in data set [2], 1030 nM; in [3], 1710 nM.
Consider `Fc1cccc2c1C(C1CCN(c3ccc(-c4cccnc4)cc3)CC1)n1cncc1-2` (stereo not drawn), for which the figures for the IC50 in data set [1], in [2] and in data set [3] were 70 nM, 183 nM and 240 nM, respectively.
In the case of `Fc1cccc2c1C(C1CCN(c3nccs3)CC1)n1cncc1-2` (stereo not drawn), the values for the IC50 in [1], in [2] and in data set [3] were 297 nM, 586 nM and 571 nM, respectively.
The like results for `Cc1cc(N2CCC(C3c4c(F)cccc4-c4cncn43)CC2)ccc1-c1cnn(C)c1` (stereo not drawn) were, in that order, 14 nM, 114 nM and 121 nM.
Take `Fc1cccc2c1C(C1CCNCC1)n1cncc1-2` (stereo not drawn): the IC50 in [1] and in data set [2] was over 10000 nM in each case.
For `Fc1cccc2c1C(C1CCN(c3ccccc3)CC1)n1cncc1-2` (stereo not drawn), the IC50 in data set [3] came out at 544 nM.
Take `Cn1cc(-c2cnc(N3CCC(C4c5c(F)cccc5-c5cncn54)CC3)nc2)cn1` (stereo not drawn): the IC50 in [1] turned out to be 113 nM; in [2], 579 nM; in data set [3], 324 nM.
The like results for `Cc1cc(-c2cnn(C)c2)ccc1N1CCC(C2c3c(F)cccc3-c3cncn32)CC1` (stereo not drawn) were, in that order, 20 nM, 226 nM and 691 nM.
For the compound `Cn1cc(-c2ccc(N3CCC([C@H]4c5c(F)cccc5-c5cncn54)CC3)cc2)cn1`, the fraction unbound at 4 h in [4] was 0.003. Besides, the values for the fraction unbound in [5] and in data set [6] were 0.008 and 0.004, respectively. In addition, the half-life is 2.37 h in [7]; 2.45 h in [8]; 4.55 h in data set [11]; 1.22 h in [15]; 6.49 h in data set [19]. The results for the highest concentration (Cmax) in [9], in data set [13] and in data set [17] were 3600 ng/mL, 1850 ng/mL and 166 ng/mL, respectively. The AUC at 24 h amounted to 29100 ng·h/mL in data set [10], 6130 ng·h/mL in data set [14] and 1340 ng·h/mL in [18]. Also, the bioavailability in data set [12] was 59.6%; in [16], 60.3%; in [20] it was 27.3%. Further, in the data set on Mus musculus, the Activity was 57%. In the data set on MC-38 [21], the inhibition in vivo at 20 mg/kg is 39%. In the data set on MC-38 [22], the inhibition in vivo at 50 mg/kg stood at 78%. Also, in the data set on MC-38 [23], the TGI was over 90%.
As to `Fc1cccc2c1C(C1CCCC1)n1cncc1-2` (stereo not drawn), the IC50 in data set [1] worked out at 764 nM; in data set [2], 95 nM; in [3], 1240 nM.
Regarding `Fc1cccc2c1C(c1ccccc1)n1cncc1-2` (stereo not drawn), the figures for the IC50 in [1] and in data set [2] were 2740 nM and 374 nM, respectively.
As to `Fc1cccc2c1C(C1CCOCC1)n1cncc1-2` (stereo not drawn), the figures for the IC50 in [1], in data set [2] and in data set [3] were 969 nM, 189 nM and 5340 nM, respectively.
The like results for `Fc1cccc2c1C(C1CCN(c3nc4ccccc4s3)CC1)n1cncc1-2` (stereo not drawn) were, in that order, 19 nM, 195 nM and 440 nM.
In the case of `Fc1cccc2c1C(C1CCN(c3ccc(-c4ccncc4)cc3)CC1)n1cncc1-2` (stereo not drawn), the IC50 in data set [1] amounted to 33 nM; in data set [2] it was 353 nM; in data set [3], 280 nM.
As for `Cn1ccc2ccc(N3CCC(C4c5c(F)cccc5-c5cncn54)CC3)cc21` (stereo not drawn), the IC50 came out at 27 nM in [1], 376 nM in data set [2] and 203 nM in data set [3].
For `Fc1cccc2c1C(Cc1ccccc1)n1cncc1-2` (stereo not drawn), the values for the IC50 in data set [1] and in data set [2] were 2730 nM and 793 nM, respectively.
For `Cn1cc(-c2cccc(N3CCC(C4c5c(F)cccc5-c5cncn54)CC3)c2)cn1` (stereo not drawn), half-maximal inhibition in [2] (IC50) required 639 nM.
On to `Fc1cccc2c1C(C1CCCCC1)n1cncc1-2` (stereo not drawn), for which the IC50 in data set [1] turned out to be 108 nM; in data set [2], 85 nM; in [3], 568 nM.
For the compound `O=C(c1ccccc1)N1CCC(C2c3c(F)cccc3-c3cncn32)CC1` (stereo not drawn), the IC50 in data set [1] stood at 3560 nM; in data set [2] it was 1270 nM.
`O[C@H](C[C@H]1c2c(F)cccc2-c2cncn21)[C@H]1CC[C@H](O)CC1` [NAVOXIMOD] had an IC50 in [2] of 247 nM.
